Source: ChEMBL document CHEMBL3526138, “Excretion and metabolism of milnacipran in humans after oral administration of milnacipran hydrochloride” (Drug Metab Dispos, 2012)

What was measured:
[1] = Drug excretion in human urine treated with [14C]-labeled milnacipran hydrochloride at 100 mg, po after 8 to 12 hrs by HPLC analysis; format: ADME, organism-based; details: in vivo
In short: (§1)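 Healthy male subjects, single oral 100 mg [14C] milnacipran hydrochloride (1 μCi/mg) after breakfast; urine pooled by interval and kept at -80°C. Urine injected directly (200 µL) onto phenyl-hexyl HPLC, 35°C, gradient ammonium acetate pH 5/methanol at 1 mL/min, with radioactivity flow detection. Metabolite excretion = net peak radioactivity (% of chromatogram, background-subtracted) × urine radioactivity excreted (% of dose); four subjects without emesis, mean.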

[2] = Drug excretion in human urine treated with [14C]-labeled milnacipran hydrochloride at 100 mg, po up to 4 hrs by HPLC analysis; format: ADME, organism-based; details: in vivo; in short: as §1
[3] = Drug excretion in human urine treated with [14C]-labeled milnacipran hydrochloride at 100 mg, po after 0 to 96 hrs by HPLC analysis; format: ADME, organism-based; details: in vivo
Plasma [4] = test: Plasma concentration in human treated with [14C]-labeled milnacipran hydrochloride at 100 mg, po measured at 2 hrs by HPLC analysis; format: ADME, organism-based; details: in vivo
In short: (§2)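 Single oral 100 mg [14C] milnacipran hydrochloride in healthy men; blood taken into chilled K3EDTA tubes, plasma spun at ≥2,500 g for 10 min at 4°C and stored at -80°C. Pooled timepoint plasma was extracted and run on phenyl-hexyl HPLC, with 0.5-min fractions counted by LSC. Peak concentration = % of chromatogram radioactivity × pool radioactivity (ng equivalent of milnacipran/mL).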

Plasma [5] = test: Plasma concentration in human treated with [14C]-labeled milnacipran hydrochloride at 100 mg, po measured at 4 hrs by HPLC analysis; format: ADME, organism-based; details: in vivo; in short: as §2
Plasma [6] = test: Plasma concentration in human treated with [14C]-labeled milnacipran hydrochloride at 100 mg, po measured at 1 hr by HPLC analysis; format: ADME, organism-based; details: in vivo; in short: as §2
Plasma [7] = test: Plasma concentration in human treated with [14C]-labeled milnacipran hydrochloride at 100 mg, po measured at 3 hrs by HPLC analysis; format: ADME, organism-based; details: in vivo; in short: as §2
Plasma [8] = test: Plasma concentration in human treated with [14C]-labeled milnacipran hydrochloride at 100 mg, po measured at 0.5 hrs by HPLC analysis; format: ADME, organism-based; details: in vivo; in short: as §2
[9] = Retention time in human urine treated with [14C]-labeled milnacipran hydrochloride at 100 mg, po by HPLC analysis; format: ADME, organism-based; details: in vivo
In short: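 Urine from subjects given oral 100 mg [14C] milnacipran hydrochloride was run on a Luna phenyl-hexyl column (250 x 4.6 mm) with guard column at 35°C. Elution used a gradient of ammonium acetate pH 5/water/methanol at 1 mL/min, with in-line radioactivity flow detection and UV at 220 nm.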

[10] = Drug excretion in human urine treated with [14C]-labeled milnacipran hydrochloride at 100 mg, po after 48 to 72 hrs by HPLC analysis; format: ADME, organism-based; details: in vivo; in short: as §1
Plasma [11] = test: Plasma concentration in human treated with [14C]-labeled milnacipran hydrochloride at 100 mg, po measured at 12 hrs by HPLC analysis; format: ADME, organism-based; details: in vivo; in short: as §2
[12] = Drug excretion in human urine treated with [14C]-labeled milnacipran hydrochloride at 100 mg, po after 24 to 48 hrs by HPLC analysis; format: ADME, organism-based; details: in vivo; in short: as §1
Plasma [13] = test: Plasma concentration in human treated with [14C]-labeled milnacipran hydrochloride at 100 mg, po measured at 6 hrs by HPLC analysis; format: ADME, organism-based; details: in vivo; in short: as §2
[14] = Drug excretion in human urine treated with [14C]-labeled milnacipran hydrochloride at 100 mg, po after 4 to 8 hrs by HPLC analysis; format: ADME, organism-based; details: in vivo; in short: as §1
Plasma [15] = test: Plasma concentration in human treated with [14C]-labeled milnacipran hydrochloride at 100 mg, po measured at 1.5 hrs by HPLC analysis; format: ADME, organism-based; details: in vivo; in short: as §2
[16] = Drug excretion in human urine treated with [14C]-labeled milnacipran hydrochloride at 100 mg, po after 72 to 96 hrs by HPLC analysis; format: ADME, organism-based; details: in vivo; in short: as §1
[17] = Drug excretion in human urine treated with [14C]-labeled milnacipran hydrochloride at 100 mg, po after 12 to 24 hrs by HPLC analysis; format: ADME, organism-based; details: in vivo; in short: as §1
[18] = Drug excretion in mouse urine at 100 mg/kg, po; format: ADME, organism-based; parameters: dose 100 mg/kg, route oral; details: read-out: Drug excretion
[19] = Drug excretion in rat urine at 100 mg/kg, po; format: ADME, organism-based; parameters: dose 100 mg/kg, route oral; details: read-out: Drug excretion
[20] = Drug excretion in monkey urine at 60 mg/kg, po; format: ADME, organism-based, Macaca mulatta; parameters: dose 60 mg/kg, route oral; details: rhesus monkey, read-out: Drug excretion
[21] = Tmax in human; format: ADME, organism-based; details: in vivo
[22] = AUC (0 to infinity) in human at 100 mg, po by LC-MS/MS analysis; format: ADME, organism-based; parameters: dose 100 mg, time infinity, route oral; details: plasma
In short: (§3)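 Plasma from healthy males after single oral 100 mg [14C] milnacipran hydrochloride, sampled 0.5–120 h. Unchanged drug quantified by validated LC-MS/MS with [2H10] internal standard, C8 column isocratic formic acid/water/methanol; linear 5–2000 ng/mL, LLOQ 5 ng/mL in 25 µL plasma. Non-compartmental analysis; values below LLOQ set to zero; subjects without emesis.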

[23] = Tmax in human at 100 mg, po by LC-MS/MS analysis; format: ADME, organism-based; details: in vivo; in short: as §3
[24] = AUC (0 to t) in human at 100 mg, po by LC-MS/MS analysis; format: ADME, organism-based; details: plasma; in short: as §3
[25] = Half life in human plasma; format: ADME, cell-free
[26] = Half life in human at 100 mg, po by LC-MS/MS analysis; format: ADME, organism-based; details: in vivo; in short: as §3
[27] = Drug excretion in human urine treated with [14C]-labeled milnacipran hydrochloride at 100 mg, po up to 96 hrs by LC-SRM analysis; format: ADME, organism-based; details: in vivo
In short: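 0–96 h urine pool analysed by chiral LC-SRM on Chirobiotic V column, ammonium formate-methanol mobile phase, 1 mL/min, column 20°C. Enantiomer proportion from peak areas corrected by urine standard ratio, multiplied by milnacipran excreted in the pool (% of dose).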

[28] = Cmax in human at 100 mg, po by LC-MS/MS analysis; format: ADME, organism-based; parameters: dose 100 mg, route oral; details: in vivo; in short: as §3
[29] = Drug excretion in human urine; format: ADME; details: read-out: Drug excretion

| Compound | Drug excretion [1] [%] | Drug excretion [2] [%] | Drug excretion [3] [%] | Cp (Plasma [4]) [ng.Eq/ml] | Cp (Plasma [5]) [ng.Eq/ml] | Cp (Plasma [6]) [ng.Eq/ml] | Cp (Plasma [7]) [ng.Eq/ml] | Cp (Plasma [8]) [ng.Eq/ml] | Retention_time [9] [min] | Drug excretion [10] | Cp (Plasma [11]) [ng.Eq/ml] | Drug excretion [12] [%] | Cp (Plasma [13]) [ng.Eq/ml] | Drug excretion [14] [%] | Cp (Plasma [15]) [ng.Eq/ml] | Drug excretion [16] | Drug excretion [17] [%] | Drug excretion [27] [%] | also measured |
| --- | --- | --- | --- | --- | --- | --- | --- | --- | --- | --- | --- | --- | --- | --- | --- | --- | --- | --- | --- |
| CCN(CC)C(=O)C1(c2ccccc2)CC1CNC(=O)O[C@@H]1O[C@H](C(=O)O)[C@@H](O)[C@H](O)[C@H]1O (some centres not stated) | – | – | – | – | – | – | – | – | – | – | – | – | – | – | – | – | – | – | dose excreted [18]: 1%; dose excreted [19]: 0.1%; dose excreted [20]: 1.6% |
| CCN(CC)C(=O)C1(c2ccccc2)CC1CN (racemic) [MILNACIPRAN] | 7.17 | 15.54 | 54.71 | 178.93 | 214.21 | 83.17 | 208.01 | 33.92 | 35 | 1.47% | 87.22 | 5.45 | 186.82 | 14.42 | 156.73 | 0.3% | 10.87 | 54.7 | Tmax [21]: 2 h; AUC(0-inf) [22]: 2770 ng·h/mL; Tmax [23]: 3.5 h; AUC(0-t) [24]: 2340 ng·h/mL; half-life [25]: 8 h; half-life [26]: 8.9 h; Cmax [28]: 240 ng/mL; dose excreted [29]: 50% |
| CCN(CC)C(=O)C1(c2ccccc2)CC1CN (stereo in doubt) [MILNACIPRAN] | – | – | – | – | – | – | – | – | – | – | – | – | – | – | – | – | – | 23.5 | – |
| CCN(CC)C(=O)[C@@]1(c2ccccc2)C[C@H]1CN [LEVOMILNACIPRAN] | – | – | – | – | – | – | – | – | – | – | – | – | – | – | – | – | – | 31.2 | – |

Now from value to compound, other results behind:

| Drug excretion [1] [%] | Drug excretion [2] [%] | Drug excretion [3] [%] | Cp (Plasma [4]) [ng.Eq/ml] | Cp (Plasma [5]) [ng.Eq/ml] | Cp (Plasma [6]) [ng.Eq/ml] | Cp (Plasma [7]) [ng.Eq/ml] | Cp (Plasma [8]) [ng.Eq/ml] | Retention_time [9] [min] | Drug excretion [10] | Cp (Plasma [11]) [ng.Eq/ml] | Drug excretion [12] [%] | Cp (Plasma [13]) [ng.Eq/ml] | Drug excretion [14] [%] | Cp (Plasma [15]) [ng.Eq/ml] | Drug excretion [16] | Drug excretion [17] [%] | Compound | Drug excretion [27] [%] | also measured |
| --- | --- | --- | --- | --- | --- | --- | --- | --- | --- | --- | --- | --- | --- | --- | --- | --- | --- | --- | --- |
| 0.37 | 0.55 | 2.14 | < 7.8 | 17.49 | < 7.8 | 16.42 | < 7.8 | 24 | Below limit of detection | < 7.8 | 0.28 | < 7.8 | 0.64 | < 7.8 | Below limit of detection | 0.58 | CCN(CC)C(=O)[C@@]1(c2ccccc2)C[C@H]1CNC(=O)O[C@@H]1O[C@H](C(=O)O)[C@@H](O)[C@H](O)[C@H]1O | – | – |
| 1.26 | 0.92 | 7.73 | < 7.8 | 19.63 | < 7.8 | 24.6 | < 7.8 | 11 | 0.73% | 13.67 | 1.36 | 23.46 | 1.35 | < 7.8 | 0.06% | 2.06 | CCNC(=O)[C@@]1(c2ccccc2)CC1CN (some centres not stated) | – | – |
| 2.36 | 6.26 | 17.23 | 190.14 | 234.38 | 101.66 | 195.72 | 26.57 | 22 | 0.19% | 50.79 | 0.76 | 140.79 | 5.39 | 161.3 | Below limit of detection | 2.36 | CCN(CC)C(=O)[C@]1(c2ccccc2)C[C@@H]1CNC(=O)O[C@@H]1O[C@H](C(=O)O)[C@@H](O)[C@H](O)[C@H]1O | – | – |
